Measured values as given in ChEMBL document CHEMBL3102796.

Columns and labels:
Influenza A virus [1] = assay: Antiviral activity against Influenza A virus A/California/07/2009 (H1N1) infected in MDCK cells assessed as reduction in virus plaque formation after 5 days; format: functional, organism-based; settings: 120 h
Procedure, shortened: (§1)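 MDCK cells were seeded at 1×10^6 per well and inoculated with virus at confluence. Serial ten-fold dilutions of inhibitor were added in an overlay of serum-free DMEM with 0.6% agarose and 1 µg/mL TPCK-treated trypsin. The overlay was removed after 5 days, and cells were fixed with 70% ethanol and stained with 0.2% crystal violet.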

Neuraminidase [2] = biological target: T1, Neuraminidase (Influenza A virus, UniProt B4URF0); assay: Inhibition of Influenza A virus H5N1 neuraminidase using MUNANA as substrate preincubated for 30 mins measured after 2 hrs
Neuraminidase [3] = biological target: T1, Neuraminidase; assay: Inhibition of Influenza A virus A/California/07/2009 (H1N1) neuraminidase using MUNANA as substrate preincubated for 30 mins measured after 2 hrs
Influenza A virus [4] = assay: Antiviral activity against Influenza A virus A/Hong Kong/8/1968 (H3N2) infected in MDCK cells assessed as reduction in virus plaque formation after 5 days; format: functional, organism-based; settings: 120 h; procedure, shortened: as §1
Neuraminidase [5] = biological target: T1, Neuraminidase; assay: Inhibition of Influenza A virus H3N2 neuraminidase using MUNANA as substrate preincubated for 30 mins measured after 2 hrs
Neuraminidase [6] = biological target: T1, Neuraminidase; assay: Inhibition of Influenza A virus A/Hong Kong/8/1968 (H3N2) neuraminidase using MUNANA as substrate preincubated for 30 mins measured after 2 hrs

T1 sequence (B4URF0 whole entry): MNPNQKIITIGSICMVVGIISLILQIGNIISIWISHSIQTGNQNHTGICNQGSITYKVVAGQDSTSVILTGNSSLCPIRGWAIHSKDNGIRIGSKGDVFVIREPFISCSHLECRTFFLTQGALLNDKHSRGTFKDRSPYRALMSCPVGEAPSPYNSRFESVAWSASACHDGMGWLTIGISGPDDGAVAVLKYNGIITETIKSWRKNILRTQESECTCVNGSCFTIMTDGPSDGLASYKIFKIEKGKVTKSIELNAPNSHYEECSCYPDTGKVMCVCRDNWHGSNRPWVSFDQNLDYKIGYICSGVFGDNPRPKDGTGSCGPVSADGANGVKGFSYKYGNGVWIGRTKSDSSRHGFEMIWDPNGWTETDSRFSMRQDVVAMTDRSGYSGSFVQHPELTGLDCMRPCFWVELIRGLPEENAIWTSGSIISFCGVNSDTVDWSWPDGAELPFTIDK

Compound | IC50 (Influenza A virus [1]) [µM] | IC50 (Neuraminidase [2]) [µM] | IC50 (Neuraminidase [3]) [µM] | IC50 (Influenza A virus [4]) [µM] | IC50 (Neuraminidase [5]) [µM] | IC50 (Neuraminidase [6]) [µM]
CC(=O)N[C@H]1[C@H]([C@H](O)[C@H](O)CO)OC(SCCCCCCS)(C(=O)O)C[C@@H]1N (stereo not given in full) | > 100 | 127 | 56 | 10 | 178 | 64
CC(=O)N[C@H]1[C@H]([C@H](O)[C@H](O)CO)OC(SCCCCCCSC2(C(=O)O)C[C@H](N)[C@@H](NC(C)=O)[C@H]([C@H](O)[C@H](O)CO)O2)(C(=O)O)C[C@@H]1N (stereo not given in full) | 100 | 20 | 9.9 | 1 | 32 | 11.6
CC(=O)N[C@H]1[C@H]([C@H](O)[C@H](O)CO)OC(SCCCCCCCCCCCCSC2(C(=O)O)C[C@H](N)[C@@H](NC(C)=O)[C@H]([C@H](O)[C@H](O)CO)O2)(C(=O)O)C[C@@H]1N (stereo not given in full) | 100 | 31 | 11 | 1 | 40 | 15
CC(=O)N[C@H]1[C@H]([C@H](O)[C@H](O)CO)OC(SCCOCCOCCOCCSC2(C(=O)O)C[C@H](N)[C@@H](NC(C)=O)[C@H]([C@H](O)[C@H](O)CO)O2)(C(=O)O)C[C@@H]1N (stereo not given in full) | 100 | 28 | 9.8 | 1 | 39 | 11
CC(=O)N[C@H]1[C@H]([C@H](O)[C@H](O)CO)OC(SCCOCCOCCOCCOCCSC2(C(=O)O)C[C@H](N)[C@@H](NC(C)=O)[C@H]([C@H](O)[C@H](O)CO)O2)(C(=O)O)C[C@@H]1N (stereo not given in full) | 100 | 64 | 36 | 1 | 178 | 21
CC(=O)N[C@H]1[C@H]([C@H](O)[C@H](O)CO)OC(SCCOCCOCCOCCOCCOCCSC2(C(=O)O)C[C@H](N)[C@@H](NC(C)=O)[C@H]([C@H](O)[C@H](O)CO)O2)(C(=O)O)C[C@@H]1N (stereo not given in full) | 100 | 85 | 45 | 1 | 216 | 33
CC(=O)N[C@H]1[C@H]([C@H](O)[C@H](O)CO)OC(SCCCCCCS)(C(=O)O)C[C@@H]1NC(=N)N (stereo not given in full) | 10 | 0.1 | 0.8 | 1 | 1 | 0.55
CC(=O)N[C@H]1[C@H]([C@H](O)[C@H](O)CO)OC(SCCCCCCSC2(C(=O)O)C[C@H](NC(=N)N)[C@@H](NC(C)=O)[C@H]([C@H](O)[C@H](O)CO)O2)(C(=O)O)C[C@@H]1NC(=N)N (stereo not given in full) | 1 | 0.2 | 0.26 | 0.01 | 4.2 | 0.25
CC(=O)N[C@H]1[C@H]([C@H](O)[C@H](O)CO)OC(SCCCCCCCCCCCCSC2(C(=O)O)C[C@H](NC(=N)N)[C@@H](NC(C)=O)[C@H]([C@H](O)[C@H](O)CO)O2)(C(=O)O)C[C@@H]1NC(=N)N (stereo not given in full) | 1 | 0.73 | 0.8 | 0.1 | 12 | 0.5
CC(=O)N[C@H]1[C@H]([C@H](O)[C@H](O)CO)OC(SCCOCCOCCOCCSC2(C(=O)O)C[C@H](NC(=N)N)[C@@H](NC(C)=O)[C@H]([C@H](O)[C@H](O)CO)O2)(C(=O)O)C[C@@H]1NC(=N)N (stereo not given in full) | 1 | 2.5 | 2.4 | 0.1 | 10 | 1.78
CC(=O)N[C@H]1[C@H]([C@H](O)[C@H](O)CO)OC(SCCOCCOCCOCCOCCSC2(C(=O)O)C[C@H](NC(=N)N)[C@@H](NC(C)=O)[C@H]([C@H](O)[C@H](O)CO)O2)(C(=O)O)C[C@@H]1NC(=N)N (stereo not given in full) | 1 | 1.1 | 1.2 | 0.01 | 10 | 1
CCOC(=O)C1=C[C@@H](OC(CC)CC)[C@H](NC(C)=O)[C@@H](N)C1 [OSELTAMIVIR] | 0.001 | – | – | 0.001 | – | –
CC(=O)N[C@H]1[C@H]([C@H](O)[C@H](O)CO)OC(C(=O)O)=C[C@@H]1NC(=N)N [ZANAMIVIR] | 0.01 | – | – | 0.001 | – | –
